Test: Toxicity liver stage against HepG2, at 10uM
Assay type: cell-based
Parameters: test concentration 10 uM, cell line HepG2-A16-CD81EGFP
Conditions: human, HepG2-A16-CD81EGFP cells; read-out: INHIBITION
How it was run: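 Uninfected HepG2-A16-CD81EGFP cells, 3 × 10^3 per well, 1536-well, plated on prespotted compound at 10 μM final, parasite-free screening media added to match infected plates; puromycin 10 μM positive, DMSO 0.5% negative; run in parallel with 48 h PbLuc assay at 37 °C, 5% CO2; viability by CellTiter-Glo luminescence, normalized to controls.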

Row | Structure (SMILES) | cytotoxicity at 10 µM [%]
1 | CC(C)C(C)(C#N)NC(=O)Cn1nnc(-c2cc3ccccc3o2)n1 (stereo unspecified) | 5.76
2 | CCc1nc(NS(=O)(=O)c2cc(C)cc(F)c2)no1 | 2.31
3 | Cc1ccc(N2CCC3(CCN(Cc4ccccn4)CC3)CC2)nn1 | 7.37
4 | O=C(CCN1CCOCC1)Nc1cccc(CNCc2ccsc2)c1 | -4.66
5 | Cc1cnn(CC2CCCCN2Cc2cnc(C)s2)c1 (stereo unspecified) | -11.3
6 | CC(C)c1noc(CCNC(=O)N2CCN(c3cccs3)CC2)n1 | -5.37
7 | O=C(C1CC2(CCNCC2)CN1)N1CCN(c2cccc(Cl)c2Cl)CC1 (stereo unspecified) | -13.9
8 | CCN(CC)c1ccc2ccc(C(=O)N(C)C)cn12 | 0.626
9 | CC(NC(=O)c1cc(=O)n(C)c(=O)n1C)c1ccccc1-n1cccn1 (stereo unspecified) | -9.47
10 | C[C@H]1CN(Cc2cnn(C)c2)C[C@@]12CCN(Cc1cccnc1)C2=O | 8.99
11 | CO[C@H]1CCN(c2ccc(C)nn2)[C@H]1Cc1cnn(C)c1 | -12.7
12 | O=C1CC(c2ccc(C(=O)O)cc2)c2ncn(-c3ccccc3)c2N1 (stereo unspecified) | -1.04
13 | CN(C)CC(=O)N1CC2(CCN(Cc3ccccc3)C2)C1 | 5.62
14 | Cn1ccnc1CCC1CCCCN1Cc1cnc(N2CCCC2)nc1 (stereo unspecified) | 1.43
15 | CCOCC(=O)N1C[C@@H]2CC[C@H](Oc3ccccc3)[C@@H]2C1 | -16.1
16 | COc1ccc(CC(=O)N2CCCC(n3cc(C)cn3)C2)c(OC)c1 (stereo unspecified) | -8.66
17 | COCCOc1cccc(CNCc2c(C)nn(C)c2N(C)C)c1 | -7.19
18 | CN(C)S(=O)(=O)c1ccc(CNC(=O)C2CC(=O)N(C(C)(C)C)C2)cc1 (stereo unspecified) | 2.13
19 | CCc1noc(C)c1C(=O)N1CCCC1c1c(C)nn(C)c1OC (stereo unspecified) | -12.1
20 | CC(C)Oc1ccc(CNC(=O)C2CCS(=O)(=O)C2)cn1 (stereo unspecified) | 0.788
21 | CN(Cc1nnc(-c2cccs2)o1)Cc1nc2c(s1)CCCC2 | 2.4
22 | CCCn1nnnc1CN1Cc2ccccc2CC1c1nnc(C)o1 (stereo unspecified) | 9.52
23 | Cc1nn(C)c2cnn(CC(=O)NCc3ccccc3F)c12 | 7.8

Row | Structure (SMILES) | cytotoxicity at 10 µM [%]
24 | CC(C)(NS(C)(=O)=O)c1nc(-c2cccc(Cl)c2)no1 | 2.31
25 | COCCOc1ccc(CNc2nc3ccccc3nc2N)cn1 | 33.9
26 | CC(C)C(NC(=O)Nc1cnn(CC(N)=O)c1)c1ccc(Cl)cc1 (stereo unspecified) | 7.51
27 | Cc1ccc(CN2C[C@@H]3[C@@H](C(=O)NCC(C)C)CCS(=O)(=O)[C@@H]3C2)cc1 | 0.793
28 | CC1=CC[C@@H]2CN(C(=O)c3ccc(-c4nnn(C)n4)cc3)C[C@@H]2C1 | 7.16
29 | CC1(C)CC(NC(=O)c2cnn(-c3ccccc3F)c2N)CC(C)(C)N1 | -4.14
30 | CC1CCCN(c2ccccc2OCC(=O)N2CCOCC2)C1 (stereo unspecified) | -22.3
31 | O=C(NCCn1cccc1)C1CCC(=O)N(C2CCCC2)C1 (stereo unspecified) | 0.622
32 | Cc1nn(C)c2cnn(CC(=O)NCc3cccs3)c12 | 6.28
33 | Cn1cc(CN2CCCC(CCc3ccc(F)cc3)C2)cn1 (stereo unspecified) | -12.6
34 | COc1ccccc1CCNC(=O)CN1CCCC1c1noc(C)n1 (stereo unspecified) | -3.81
35 | O=C(Nc1cnn(Cc2ccccc2)c1)N1CCN(CCO)CC1 | 2.11
36 | CCC(=O)N1CCC(c2nnc(Cn3cccn3)n2C2CC2)CC1 | -12.6
37 | O=C(C1CCC1)N1CCC(=O)N(C2CC2)Cc2cc(F)ccc21 | -7.76
38 | N#Cc1ncn(CCC(=O)Nc2ccc(Cl)cc2F)n1 | -8.94
39 | O=C(c1cccc(O)c1)N1CCN(Cc2nnc(C3CCC3)o2)CC1 | -8.52
40 | Cc1csc(N2CCN(Cc3nnsc3Cl)CC2C)n1 (stereo unspecified) | -59.9
41 | CS(=O)(=O)N1CCC(c2nccn2Cc2ccccn2)CC1 | -14.6
42 | Fc1ccc(CN2CCOCC3(CCN(Cc4nccs4)C3)C2)cc1 (stereo unspecified) | 4.23
43 | O=C(NCc1ccco1)[C@@H]1COC[C@H]2CN(c3ncc(F)cn3)C[C@H]21 | -5.67
44 | Cc1ccccc1-c1noc(CN2CCOC(Cn3cccn3)C2)n1 (stereo unspecified) | -5.04
45 | COc1cccc(-c2nccc(C3CCCN3C)n2)c1 (stereo unspecified) | 9.27
46 | CCC(CO)NCc1ccc(-c2ccccc2)o1 (stereo unspecified) | 4.42

Row | Structure (SMILES) | cytotoxicity at 10 µM [%]
47 | Cc1nc(N2CCCC2)ncc1-c1cc(O)nc(N2CCCCC2)n1 | 10.7
48 | O=C(c1cnc2c(cnn2C2CCCC2)c1)N1CCN(CCO)CC1 | -17.2
49 | COc1cccc([C@@H]2CN(C3CCCC3)C[C@H]2C(=O)O)c1 | -5.89
50 | COc1c(F)cc(CN2CCC3(CC2)CN(C)C(=O)O3)cc1Cl | 8.08
51 | CSc1ccc(NC(=O)NCC(O)C(C)C)cc1F (stereo unspecified) | 6.93
52 | CNC(=O)CN(C)c1cncc(OCC(C)C)n1 | 0.137
53 | CC(C)c1nnc(NCc2ccsc2)o1 | -0.19
54 | O=C1NCCO[C@H]2CN(C(=O)CC3Cc4ccccc4C3)CC[C@@H]12 | -106
55 | CC1(c2ccc(Br)cc2)CC(=O)N(CCC#N)C1=O (stereo unspecified) | 0.923
56 | CCOCc1ncn2c1CN(C(=O)Nc1ccc(CC)cc1)CC2 | 5.96
57 | CSCc1noc(CN2CCC3(CC2)CC(=O)N(CC(C)C)C3)n1 | -0.0813
58 | COCCN1C[C@@H](C(=O)O)[C@H](c2ccccc2C)C1 | 3
59 | Cc1cccc(C(=O)N2C[C@@H](C)[C@@]3(CCN(c4ccsc4)C3=O)C2)n1 | -78.9
60 | Cc1cncnc1C1CCN(C(=O)C2(C)CCCCN2C)CC1 (stereo unspecified) | 1.06
61 | CCn1nc2c(cc1=O)CN(Cc1cc(C)on1)CC2 | 0.341
62 | COCCNC(=O)c1nnc2ccc(N3CCOCC3)cc2n1 | 10.8
63 | c1cc(CN2C[C@@H]3OCCN(CC4CCCO4)[C@@H]3C2)co1 (stereo partly specified) | 4.8
64 | CCOCCn1nc(C)cc1C(=O)N(C)Cc1cccc2ncccc12 | 4.2
65 | CCc1nc(CN2CCCC(NCc3ccc(C(N)=O)cc3)C2)no1 (stereo unspecified) | -12.3
66 | CN1CCN(Cc2cccnc2)C2(CCN(c3ncccn3)C2)C1=O (stereo unspecified) | 1.31
67 | COCCCn1c(CN2CCCC(O)C2)cnc1S(=O)(=O)C1CCCC1 (stereo unspecified) | -13.5
68 | CCCN1CCN(C(=O)CCn2nc(C(F)(F)F)c(Br)c2C)CC1 | -8.71
69 | CCC(=O)NCC(=O)NC(C)c1sc(-c2ccccc2F)nc1C (stereo unspecified) | 9.65

Row | Structure (SMILES) | cytotoxicity at 10 µM [%]
70 | C=C(C)COc1cccc(CNC(CC)c2ccnn2C)c1 (stereo unspecified) | -4.21
71 | N#Cc1ccc(CNCC2CCN(CCO)CC2)cc1 | -9.7
72 | CCN1CCN(c2ccc(CNC(=O)c3cnn(C)c3C)cn2)CC1 | -11.1
73 | Cc1nc(C2CCCN2C(=O)c2cnns2)no1 (stereo unspecified) | -3.71
74 | Cc1[nH]c2nc(CNc3ccccc3Cl)nn2c(=O)c1C | -1.29
75 | CC(C)C(C(=O)N1CCCN(c2nccs2)CC1)n1cncn1 (stereo unspecified) | -4.98
76 | CC(O)CN1CCN(C(=O)CCOC(C)C)CC1 (stereo unspecified) | -3.86
77 | N#Cc1cccc(CN2CC[C@@H]3[C@@H]2CC(=O)N3Cc2cccnc2)c1 | 5.2
78 | O=S(=O)(Nc1cnc(N2CCOCC2)nc1)c1cccc(F)c1 | -19.2
79 | O=C(NCc1ccoc1)NC1CCN(c2ncccn2)CC1 | 6.36
80 | O=C(CCn1nc(-c2cccs2)oc1=O)Nc1cccc(F)c1 | -5.21
81 | CC(C)NC(=O)N[C@H]1C[C@@H](Cc2cc(CN3CCOCC3)on2)C1(C)C | -5.5
82 | FC(F)Sc1ccc(NCc2nnc(C3CC3)o2)cc1 | 14.7
83 | CCC(CNC(=O)Cc1c(C)noc1C)N1CCCC1 (stereo unspecified) | -46.3
84 | Cc1cc(C(=O)N2CCCCC2)ccc1NS(C)(=O)=O | -1.4
85 | N#Cc1c(N2CCCCC2)nsc1-c1cccnc1 | 18.8
86 | O=C(C1CCCCC1)N1CCC2(CC1)OCCO2 | 9.77
87 | Cc1ccc(N2CCCC3(CCN(C(=O)NC4CCCC4)C3)C2)nn1 (stereo unspecified) | -114
88 | CC(C)C(C)NC(=O)Nc1ccc(CS(C)(=O)=O)cc1 (stereo unspecified) | -8.49
89 | Cc1ccc(C(O)CNC(=O)NCc2csc(C)n2)cc1 (stereo unspecified) | -5.13
90 | CC(=O)N1CCCN(C(=O)NCc2cc[nH]n2)CC1 | -6.44
91 | CCN(Cc1nc(C)no1)C(=O)C1CC(=O)N(Cc2ccccn2)C1 (stereo unspecified) | 4.78
92 | O=C(C1CSc2ccccc2O1)N1CCN(CCO)CC1 (stereo unspecified) | -6.29

Row | Structure (SMILES) | cytotoxicity at 10 µM [%]
93 | O=C1CC2(CCN(C(=O)c3ccc4c(c3)CCCO4)C2)C(=O)N1 (stereo unspecified) | 3.67
94 | Cc1cnn(CC2CCCN2C(=O)CCc2cscn2)c1 (stereo unspecified) | -11.9
95 | O=C(N1CCCO1)[C@]12COC[C@H]1CN(Cc1cccnc1)C2 | 8.25
96 | COCC1CN(Cc2cccnc2OC)Cc2cnn(C)c21 (stereo unspecified) | 2.69
97 | COCC(=O)N1CCC(c2noc3nc(C)cc(C(F)(F)F)c23)CC1 | 2.78
98 | Cc1cccc(Cn2nc(C3CCNCC3)n(-c3ccccc3)c2=O)c1 | -4.68
99 | CCN(c1ccc(C(=O)N2CCCC2c2cnn(C)c2)cn1)C(C)C (stereo unspecified) | -0.607
100 | CCNC(=O)NCc1cnn(-c2ccc(F)cc2F)c1 | -6.52
101 | CCS(=O)(=O)NCCNC(C)(C)c1nc(C)cs1 | -0.396
102 | CC1=Nc2c(c(=O)[nH]n2C(C)C)C(c2ccccc2)S1 (stereo unspecified) | 5.53
103 | COc1ccc(CNCc2cn(C)nc2C)cc1 | -1.42
104 | CC(C)[C@@H](C)NC(=O)N1CCn2nc(C(=O)NCCN(C)C)cc2C1 | 2.62
105 | N#CC1(C(=O)N2CCOC(c3ccc(F)cc3)C2)CCCC1 (stereo unspecified) | -3.3
106 | Cc1ccc(-c2nc(CN(Cc3ccco3)C3CCS(=O)(=O)C3)cs2)o1 (stereo unspecified) | 10.3
107 | Cc1ccc(N2CCCC3(CCN(C(=O)c4sccc4C)C3)C2)nn1 (stereo unspecified) | -107
108 | CN(Cc1cnn(C)c1)C(=O)C1COCC(=O)N1Cc1ccccc1 (stereo unspecified) | -4.33
109 | CCc1nnc(SCC(=O)Nc2cc(C(C)(C)C)nn2C)[nH]1 | 7.28
110 | O=C(c1cccnc1)N1CCC2(CC1)CNc1c(F)cccc12 | -1.02
111 | CN(C)C(=O)CN1C[C@H]2CC[C@@H](C1)N(C(=O)CCn1cncn1)C2 | -9.96

Reference: ChEMBL document CHEMBL4513216, “Probing the Open Global Health Chemical Diversity Library for Multistage-Active Starting Points for Next-Generation Antimalarials” (ACS Infect Dis, 2020)
